Assay results gathered from unrelated publications.
Each line is one published result; the experiments were not run side by side.
MMP13: Collagenase 3 (MMP13, Homo sapiens, UniProt P45452)
SLCO1B1: Solute carrier organic anion transporter family member 1B1 (SLCO1B1, Homo sapiens, UniProt Q9Y6L6)
LNPEP: Leucyl-cystinyl aminopeptidase (LNPEP, Homo sapiens, UniProt Q9UIQ6)
JAK1: Tyrosine-protein kinase JAK1 (JAK1, Homo sapiens, UniProt P23458)
CHRM1: Muscarinic acetylcholine receptor M1 (CHRM1, Homo sapiens, UniProt P11229)

For `Nc1ncnc2c1ncn2[C@@H]1O[C@H](CN(CC[C@H](N)C(=O)O)Cc2ccc3ccccc3c2)[C@@H](O)[C@H]1O`, the IC50 was over 50000 nM (Histone-lysine N-methyltransferase NSD2 (NSD2, Homo sapiens, UniProt O96028); enzyme activity, inhibitor).
With `Cc1noc(-c2cc3cc(-c4nc(C(=O)NCc5ccc(=O)[nH]c5)[nH]c4C)ccc3[nH]2)n1` the IC50 was 0.33 nM (MMP13; enzyme activity, inhibitor, FRET).
With `O=C(O)c1cccnc1Nc1cccc(C(F)(F)F)c1` the IC50 was 3700 nM (SLCO1B1; transporter uptake, inhibitor, fluorescence; CHO; 30 min, pH 7.4).
The IC50 of `NC(=O)c1ccc[n+]([C@@H]2O[C@H](COP(=O)([O-])OP(=O)(O)OC[C@H]3O[C@@H](n4cnc5c(N)ncnc54)[C@H](O)[C@@H]3O)[C@@H](O)[C@H]2O)c1` is reported as 377000 nM (Protein mono-ADP-ribosyltransferase PARP8 (Homo sapiens, UniProt Q8N3A8); enzyme activity, inhibitor).
For `Cc1cc(S(=O)(=O)Nc2cccc(-c3nnn[nH]3)c2)ccc1C(F)(F)F`, the IC50 was 2300 nM (LNPEP; enzyme activity, inhibitor, fluorescence).
`CCOc1cc(CC(=O)N[C@@H](CC(C)C)c2ccccc2N2CCCCC2)ccc1C(=O)O` gave an IC50 of 1100 nM (SLCO1B1; transporter uptake, inhibitor, fluorescence; CHO; 30 min, pH 7.4).
With `O=C(COc1ccccc1Br)NCCc1nc2ccccc2[nH]1` the IC50 was 400 nM (Cruzipain (Trypanosoma cruzi, UniProt P25779); enzyme activity, inhibitor).
`Cc1ncsc1-c1ccc(CNC(=O)[C@@H]2C[C@@H](O)CN2C(=O)[C@@H](NC(=O)C2(F)CC2)C(C)(C)C)c(OCCOc2ccc(CN3CCN(c4cc(-c5ccccc5O)nnc4N)CC3)cc2)c1` gave an IC50 of 504 nM (Protein polybromo-1, bromodomain (PBRM1, Homo sapiens, UniProt Q86U86); cell-free assay, TR-FRET).
`O=S(=O)(Nc1cccc(-c2nnn[nH]2)c1)c1c(F)cc(Br)cc1F` gave an IC50 of 7500 nM (LNPEP; enzyme activity, inhibitor, fluorescence).
For `Cn1cc(-c2cc3cc(-c4cc(C(=O)NCc5ccc(C(=O)O)cc5)nn4C)ccc3[nH]2)cn1`, the IC50 was 1.6 nM (MMP13; enzyme activity, inhibitor, FRET).
`CCOCc1nc(O)c(-c2nnc(Cc3ccc(Cl)cn3)o2)c(O)c1-c1c(OC)cccc1OC` gave an IC50 of over 30000 nM (5-hydroxytryptamine receptor 4 (HTR4, Homo sapiens, UniProt Q13639); ligand displacement, radioligand).
`O=C(O[C@H]1[C@@H]2C=CO[C@@H](O[C@@H]3O[C@H](CO)[C@@H](O)[C@H](O)[C@H]3O)[C@@H]2[C@@]2(CO)O[C@@H]12)c1ccc(O)cc1` has an IC50 of 200000 nM (SLCO1B1; transporter uptake, inhibitor, radiometric; HEK293; 10 min).
`CC(C)[C@H](CO)Nc1nc(Nc2cccc(Cl)c2)c2ncn(C(C)C)c2n1` gave an IC50 of over 10000 nM (Serine/threonine-protein kinase PAK 4 (PAK4, Homo sapiens, UniProt O96013); enzyme activity, inhibitor; lysate).
With `C=CCOc1cccc2c1-c1c(c3c(n1C(C)C)CCCC3=O)C2=O` the IC50 was 273 nM (Casein kinase II subunit alpha' (CSNK2A2, Homo sapiens, UniProt P19784, C336S); enzyme activity, inhibitor).
With `CCC1CN(C(=O)NCC(F)(F)F)CC1c1nc(N)nc2[nH]ccc12` (stereo not shown) the IC50 was 9600 nM (JAK1; enzyme activity, inhibitor, ADP detection).
For `O=C(N[C@@H](Cc1ccccc1)C(=O)c1noc(-c2ccccc2)n1)[C@H](Cc1ccccc1)NC(=O)N1CCOCC1`, the IC50 was 200 nM (Papain (Carica papaya, UniProt P00784); enzyme activity, inhibitor; pH 6.5, with preincubation).
The IC50 of `CCCC[C@H](NC(=O)C1CN(C)C1)c1ncc(-c2cc3ccccc3nc2OC)[nH]1` is reported as over 30000 nM (Histone deacetylase 11 (HDAC11, Homo sapiens, UniProt Q96DB2); enzyme activity, inhibitor).
With `COc1ccc2c(Oc3ccc4c(C(=O)Nc5ccccc5N)cccc4c3)ccnc2c1` the IC50 was over 500 nM (JAK1; enzyme activity, inhibitor).
`C[N+]1(C)CCC(OC(=O)C(c2ccccc2)c2ccccc2)CC1` has an IC50 of 5.27 nM (CHRM1; ligand displacement, radioligand).
`CCn1c(-c2nc3cc(C(=O)N4CCC[C@@H](N)C4)cc(OC)c3n2C)cc2cccnc21` has an IC50 of 63100 nM (CHRM1; calcium signal, antagonist, fluorescence).
With `Cc1noc(-c2cc3cc(-c4nc(C(=O)NCc5cccnc5)[nH]c4C)ccc3[nH]2)n1` the IC50 was 0.64 nM (MMP13; enzyme activity, inhibitor, FRET).
For `Cn1ccc2ccc(S(=O)(=O)Nc3cccc(-c4nnn[nH]4)c3)cc21`, the IC50 was 12700 nM (LNPEP; enzyme activity, inhibitor, fluorescence).
